Test results from ChEMBL document CHEMBL4257465, “Strigolactones: a plant phytohormone as novel anti-inflammatory agents” (Medchemcomm, 2018).

Key:
RAW264.7 [1] = assay: Antiinflammatory activity in mouse RAW264.7 cells assessed as inhibition of LPS-induced NO production pretreated for 2 hrs followed by LPS stimulation measured after 24 hrs by Griess assay; assay type: functional, cell-based
How it was run: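 RAW264.7 murine macrophages (DMEM, 10% serum, 37 °C, 5% CO2) seeded at 5 × 10^4 cells/well and cultured 18 h. Compounds tested at 1–100 μM (DMSO 0.1% v/v), with LPS (E. coli 0127:B8) at 100 ng mL−1. Supernatant nitrite read with Griess reagent (10 min, room temperature, OD540).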

RAW264.7 [2] = assay: Antiinflammatory activity in LPS-induced mouse RAW264.7 cells assessed as TNFalpha levels at 5 uM pretreated for 2 hrs followed by LPS stimulation and measured after 12 hrs by ELISA (reference value: 5313.7 +/- 420.9 pg/ml); assay type: functional
How it was run: (§1)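 RAW264.7 murine macrophages (DMEM, 10% serum, 37 °C, 5% CO2) seeded at 5 × 10^5 cells per well, pretreated 2 h with compound at 10, 5, 2.5 or 1.25 μM (DMSO 0.1% v/v), then LPS (E. coli 0127:B8) 100 ng mL−1 added. Supernatant TNF-α or IL-6 read by mouse ELISA kit after 6, 12 and 24 h. Mean ± SD, n = 3, three independent experiments.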

RAW264.7 [3] = assay: Antiinflammatory activity in LPS-induced mouse RAW264.7 cells assessed as TNFalpha levels at 1.25 uM pretreated for 2 hrs followed by LPS stimulation and measured after 6 hrs by ELISA (reference value: 4377.1 +/- 318.6 pg/ml); assay type: functional; how it was run: as §1
RAW264.7 [4] = assay: Antiinflammatory activity in LPS-induced mouse RAW264.7 cells assessed as TNFalpha levels at 2.5 uM pretreated for 2 hrs followed by LPS stimulation and measured after 6 hrs by ELISA (reference value: 4377.1 +/- 318.6 pg/ml); assay type: functional; how it was run: as §1
RAW264.7 [5] = assay: Antiinflammatory activity in LPS-induced mouse RAW264.7 cells assessed as TNFalpha levels at 5 uM pretreated for 2 hrs followed by LPS stimulation and measured after 6 hrs by ELISA (reference value: 4377.1 +/- 318.6 pg/ml); assay type: functional; how it was run: as §1
RAW264.7 [6] = assay: Antiinflammatory activity in LPS-induced mouse RAW264.7 cells assessed as TNFalpha levels at 10 uM pretreated for 2 hrs followed by LPS stimulation and measured after 6 hrs by ELISA (reference value: 4377.1 +/- 318.6 pg/ml); assay type: functional; how it was run: as §1
RAW264.7 [7] = assay: Antiinflammatory activity in LPS-induced mouse RAW264.7 cells assessed as TNFalpha levels at 10 uM pretreated for 2 hrs followed by LPS stimulation and measured after 12 hrs by ELISA (reference value: 5313.7 +/- 420.9 pg/ml); assay type: functional; how it was run: as §1
[8] = Cytotoxicity against mouse RAW264.7 cells assessed as cell viability at 10 uM after 48 hrs by MTT assay (reference value: 100%); assay type: cell-based; conditions: read-out: Activity
How it was run: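 RAW264.7 cells seeded at 4 × 10^3 per well, cultured overnight, exposed to compound (DMSO 0.1% v/v) for 48 h. MTT 0.5 mg mL−1 added for 4 h at 37 °C, formazan dissolved in DMSO, OD570 read. Viability relative to medium-only cells set as 100%. Mean ± SD (n = 5), three independent experiments.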

RAW264.7 [9] = assay: Antiinflammatory activity in LPS-induced mouse RAW264.7 cells assessed as TNFalpha levels at 10 uM pretreated for 2 hrs followed by LPS stimulation and measured after 24 hrs by ELISA (reference value: 9653.7 +/- 377.3 pg/ml); assay type: functional; how it was run: as §1
RAW264.7 [10] = assay: Antiinflammatory activity in LPS-induced mouse RAW264.7 cells assessed as TNFalpha levels at 5 uM pretreated for 2 hrs followed by LPS stimulation and measured after 24 hrs by ELISA (reference value: 9653.7 +/- 377.3 pg/ml); assay type: functional; how it was run: as §1
RAW264.7 [11] = assay: Antiinflammatory activity in LPS-induced mouse RAW264.7 cells assessed as TNFalpha levels at 2.5 uM pretreated for 2 hrs followed by LPS stimulation and measured after 24 hrs by ELISA (reference value: 9653.7 +/- 377.3 pg/ml); assay type: functional; how it was run: as §1
RAW264.7 [12] = assay: Antiinflammatory activity in LPS-induced mouse RAW264.7 cells assessed as TNFalpha levels at 1.25 uM pretreated for 2 hrs followed by LPS stimulation and measured after 24 hrs by ELISA (reference value: 9653.7 +/- 377.3 pg/ml); assay type: functional; how it was run: as §1
RAW264.7 [13] = assay: Antiinflammatory activity in LPS-induced mouse RAW264.7 cells assessed as IL-6 levels at 10 uM pretreated for 2 hrs followed by LPS stimulation and measured after 12 hrs by ELISA (reference value: 1394 +/- 62.6 pg/ml); assay type: functional; how it was run: as §1
RAW264.7 [14] = assay: Antiinflammatory activity in LPS-induced mouse RAW264.7 cells assessed as IL-6 levels at 1.25 uM pretreated for 2 hrs followed by LPS stimulation and measured after 6 hrs by ELISA (reference value: 472.3 +/- 25.8 pg/ml); assay type: functional; how it was run: as §1
RAW264.7 [15] = assay: Antiinflammatory activity in LPS-induced mouse RAW264.7 cells assessed as IL-6 levels at 2.5 uM pretreated for 2 hrs followed by LPS stimulation and measured after 6 hrs by ELISA (reference value: 472.3 +/- 25.8 pg/ml); assay type: functional; how it was run: as §1
RAW264.7 [16] = assay: Antiinflammatory activity in LPS-induced mouse RAW264.7 cells assessed as IL-6 levels at 5 uM pretreated for 2 hrs followed by LPS stimulation and measured after 6 hrs by ELISA (reference value: 472.3 +/- 25.8 pg/ml); assay type: functional; how it was run: as §1
RAW264.7 [17] = assay: Antiinflammatory activity in LPS-induced mouse RAW264.7 cells assessed as IL-6 levels at 10 uM pretreated for 2 hrs followed by LPS stimulation and measured after 6 hrs by ELISA (reference value: 472.3 +/- 25.8 pg/ml); assay type: functional; how it was run: as §1
RAW264.7 [18] = assay: Antiinflammatory activity in LPS-induced mouse RAW264.7 cells assessed as IL-6 levels at 5 uM pretreated for 2 hrs followed by LPS stimulation and measured after 12 hrs by ELISA (reference value: 1394 +/- 62.6 pg/ml); assay type: functional; how it was run: as §1
RAW264.7 [19] = assay: Antiinflammatory activity in LPS-induced mouse RAW264.7 cells assessed as IL-6 levels at 2.5 uM pretreated for 2 hrs followed by LPS stimulation and measured after 12 hrs by ELISA (reference value: 1394 +/- 62.6 pg/ml); assay type: functional; how it was run: as §1
RAW264.7 [20] = assay: Antiinflammatory activity in LPS-induced mouse RAW264.7 cells assessed as IL-6 levels at 1.25 uM pretreated for 2 hrs followed by LPS stimulation and measured after 12 hrs by ELISA (reference value: 1394 +/- 62.6 pg/ml); assay type: functional; how it was run: as §1
RAW264.7 [21] = assay: Antiinflammatory activity in LPS-induced mouse RAW264.7 cells assessed as IL-6 levels at 10 uM pretreated for 2 hrs followed by LPS stimulation and measured after 24 hrs by ELISA (reference value: 1966.6 +/- 102.3 pg/ml); assay type: functional; how it was run: as §1
RAW264.7 [22] = assay: Antiinflammatory activity in LPS-induced mouse RAW264.7 cells assessed as IL-6 levels at 5 uM pretreated for 2 hrs followed by LPS stimulation and measured after 24 hrs by ELISA (reference value: 1966.6 +/- 102.3 pg/ml); assay type: functional; how it was run: as §1
RAW264.7 [23] = assay: Antiinflammatory activity in LPS-induced mouse RAW264.7 cells assessed as IL-6 levels at 2.5 uM pretreated for 2 hrs followed by LPS stimulation and measured after 24 hrs by ELISA (reference value: 1966.6 +/- 102.3 pg/ml); assay type: functional; how it was run: as §1
RAW264.7 [24] = assay: Antiinflammatory activity in LPS-induced mouse RAW264.7 cells assessed as IL-6 levels at 1.25 uM pretreated for 2 hrs followed by LPS stimulation and measured after 24 hrs by ELISA (reference value: 1966.6 +/- 102.3 pg/ml); assay type: functional; how it was run: as §1

CC1C[C@@H](O/C=C2/C(=O)O[C@@H]3c4ccccc4C[C@H]23)OC1=O (some centres undefined) showed an IC50 (RAW264.7 [1]) of 64.6 µM.
CC1=C[C@H](O/C=C2/C(=O)OC3c4ccccc4CC23)OC1=O (some centres undefined) showed an IC50 (RAW264.7 [1]) of 4.06 µM.
CC1C[C@H](O/C=C2/C(=O)O[C@@H]3c4ccccc4C[C@H]23)OC1=O (some centres undefined) showed an IC50 (RAW264.7 [1]) of 32.3 µM.
CC1=C[C@H](O/C=C2/C(=O)O[C@H]3c4ccccc4C[C@@H]23)OC1=O showed an IC50 (RAW264.7 [1]) of 6.34 µM.
Work on CC1C[C@H](O/C=C2/C(=O)OC3c4ccccc4CC23)OC1=O (some centres undefined) yielded an IC50 (RAW264.7 [1]) of 42.1 µM.
With CC1C[C@@H](O/C=C2/C(=O)O[C@H]3c4ccccc4C[C@@H]23)OC1=O (some centres undefined) the IC50 (RAW264.7 [1]) was 35.4 µM.
Compound CC1C[C@@H](O/C=C2/C(=O)OC3c4ccccc4CC23)OC1=O (some centres undefined) has an IC50 (RAW264.7 [1]) of 44.5 µM.
Compound CC1=C[C@@H](O/C=C2/C(=O)OC3c4ccccc4CC23)OC1=O (some centres undefined) has an IC50 (RAW264.7 [1]) of 4.32 µM.
For CC1=C[C@@H](O/C=C2/C(=O)O[C@@H]3c4ccccc4C[C@H]23)OC1=O, the IC50 (RAW264.7 [1]) was 6.62 µM.
Work on C[C@@H]1C[C@H]2[C@@H]3CCC4=CC(=O)C=C[C@]4(C)[C@@]3(F)[C@@H](O)C[C@]2(C)[C@@]1(O)C(=O)CO [DEXAMETHASONE] yielded an Activity (RAW264.7 [2]) of 4063.6 pg/mL, an Activity (RAW264.7 [3]) of 4056.3 pg/mL and an Activity (RAW264.7 [4]) of 3671.8 pg/mL. For the same compound, the Activity (RAW264.7 [5]) was 3219.4 pg/mL, the Activity (RAW264.7 [6]) was 2655 pg/mL and the Activity (RAW264.7 [7]) was 3393.5 pg/mL. For the same compound, the viability at 48 h, 10 µM [8] was 100%, the IC50 (RAW264.7 [1]) was 2.66 µM and the Activity (RAW264.7 [9]) was 6458.3 pg/mL. The Activity (RAW264.7 [10]) was 7533.7 pg/mL, the Activity (RAW264.7 [11]) was 8187.9 pg/mL and the Activity (RAW264.7 [12]) was 8748.1 pg/mL. For the same compound, the Activity (RAW264.7 [13]) was 791 pg/mL, the Activity (RAW264.7 [14]) was 422.7 pg/mL and the Activity (RAW264.7 [15]) was 393.4 pg/mL. It also gave an Activity (RAW264.7 [16]) of 332.8 pg/mL, an Activity (RAW264.7 [17]) of 269.5 pg/mL and an Activity (RAW264.7 [18]) of 927.7 pg/mL. The Activity (RAW264.7 [19]) was 1120.3 pg/mL, the Activity (RAW264.7 [20]) was 1240.5 pg/mL and the Activity (RAW264.7 [21]) was 924.1 pg/mL. The Activity (RAW264.7 [22]) was 1336.5 pg/mL, the Activity (RAW264.7 [23]) was 1594.9 pg/mL and the Activity (RAW264.7 [24]) was 1770.4 pg/mL.
Work on CC1C[C@H](O/C=C2/C(=O)O[C@H]3c4ccccc4C[C@@H]23)OC1=O (some centres undefined) yielded an IC50 (RAW264.7 [1]) of 60.5 µM.
